# MEKK3 PB1 HTS = raises or lowers MEK5 binding to the human MEKK3 PB1 domain; Q99759; bead-based flow cytometry, Alexa488-MEK5 binding to MEKK3; actives lie on both sides; 0 = blocked by unlabeled MEK5, 100 = vehicle; binding response (% of control), % at 10 µM; actives 1.4% (n = 290,000);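 active = binding response more than 3 SD above or below the average of its plate-row segment, actives on both sides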;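 note: Alexa488 bead fluorescence after subtracting the streptavidin-only scavenger bead signal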
# MEKK2 mut-MEK5 = signal of MEK5 binding to mutant human MEKK2 PB1 domain; bead flow cytometry, Alexa488-MEK5 binding to MEKK2 mutant; percent response, % at 10 µM; actives 0.35% (n = 290,000); in the data active = percent response above about 24%, passing the limit was not always enough
# Apaf-1 inh = human Apaf-1 inhibition; O14727; AID 489030; reconstituted apoptosome caspase-3 activity, DEVD-Rh110 fluorescence; actives 0.71% (n = 330,000); inhibition, % at 20 µM; active = inhibition of at least 40% at 20 µM
#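 Material: reconstituted apoptosome with Apaf-1, cytochrome c, caspase-9, procaspase-3, dATP. Technique: Rh110 fluorescence intensity. Buffer or medium: pH 7.5 Hepes buffer with CHAPS, BSA, DTT. Times: 30 min plus 50 min, RT.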
# MEKK2wt PB1 HTS = raises or lowers MEK5 binding to wildtype human MEKK2 PB1 domain. bead flow cytometry, Alexa488-MEK5 binding to MEKK2 WT; actives lie on both sides. actives 1.1% (n = 290,000). AID 1531. binding response (% of control), % at 10 µM. Q9Y2U5; in the data active = binding response below about 67% or above about 130%
# UCH37 DUB inh = inhibitors of human deubiquitinating enzyme UCH37; AID 588478; actives 0.33% (n = 330,000); inhibition, % (concentration not given with the values); purified proteasome/UCH37, Ub-AMC cleavage fluorescence;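 active = mean inhibition over replicate wells above about 20%, limit read from the data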
#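 Material: human UCH37 enzyme supplied as purified proteasome complex / Amount: 0.15 nM proteasome as dispensed / Buffer or medium: pH 7.4 Tris-HCl (50 mM) with ovalbumin, ATP-MgCl2, DTT / Times: preincubation 30 min, reaction 25 min, room temperature / Technique: AMC fluorescence from Ub-AMC cleavage, excitation 355 nm, emission 460 nm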
# UBC13 polyUb = inhibitors of human UBC13 polyubiquitin chain formation. P61088. TR-FRET. inhibition, % at 20 µM. actives 0.47% (n = 330,000); in the data active = inhibition above about 45%, passing the limit was not always enough
# MEKK2wt confirm = raises or lowers MEK5 binding to wildtype human MEKK2, retest | shares compounds with MEKK3 PB1 HTS | bead flow cytometry, Alexa488-MEK5 binding to MEKK2 WT; actives lie on both sides | binding response (% of control), % at 10 µM | actives 2.4% (n = 5,900); in the data active = binding response below about 16% or above about 210%; inactive = in between
# MEKK2mut-MEK5 = signal of MEK5 binding to mutant human MEKK2, retest; shares compounds with MEKK3 PB1 HTS; bead flow cytometry, Alexa488-MEK5 binding to MEKK2 mutant; percent response, % at 10 µM; actives 2% (n = 5,900); in the data active = percent response mostly above about 71%, no sharp cut-off; inactive = mostly below about 38%;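 note: higher means compound restores mutant binding toward wildtype level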
# MEKK3-MEK5 inh = confirmation of inhibitors of MEK5 binding to human MEKK3 | binding response (% of control), % at 10 µM | shares compounds with MEKK3 PB1 HTS | AID 1894 | actives 1.8% (n = 5,900) | bead flow cytometry, Alexa488-MEK5 binding to MEKK3; active compounds read low;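 active = binding response below 72% of control, or above a set upper limit, though filed actives all read lower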;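 note: lower values mean stronger disruption of MEK5 binding to MEKK3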
# Numbers stand for hits; i = inactive; nt = no result given; + = active, no number; [ ] = dose if it differs, or a comment. Sampled rows, rich in hits. Any-hit rate of the full collection: about 3%.
SMILES,MEKK3 PB1 HTS,MEKK2 mut-MEK5,Apaf-1 inh,MEKK2wt PB1 HTS,UCH37 DUB inh,UBC13 polyUb,MEKK2wt confirm,MEKK2mut-MEK5,MEKK3-MEK5 inh
Cc1cccc(/C=N/n2c(-c3cc(-c4ccccc4)n[nH]3)n[nH]c2=S)c1,138,i,i,i,nt,i,i,i,i
COC(=O)c1ccc(N2Cc3ccccc3C2=NC(=O)Nc2ccccc2)cc1,nt,nt,nt,nt,i,nt,nt,nt,nt
CCC(C)NC(=O)C1CCN(c2nc(C)cc(C)n2)CC1 (centres undefined),i,i,i,i,i,i,nt,nt,nt
O=C1/C(=C/c2ccncc2)SC(=S)N1N1CCOCC1,42[inhibitor],i,i,37[inhibitor],i,i,i,i,i
COc1cccc(CNC(=O)CCCCCn2c(=S)[nH]c3ccc(N4CCOCC4)cc3c2=O)c1,130,i,i,i,i,i,i,i,i
O=C(CCCOc1ccccc1)NCCc1nc2ccccc2[nH]1,74[inhibitor],i,i,i,i,i,i,i,i
CC(=NNC(=O)c1cccc(N2CCCC2=O)c1)c1ccncc1,nt,nt,nt,nt,i,nt,nt,nt,nt
COc1ccc2c(c1)CC(C1(O)C(=O)Nc3ccccc31)C2=O (centres undefined),i,i,i,i,i,i,nt,nt,nt
CC1(OC(=O)C2CCCC2)C(=O)C=C2C=C(c3ccsc3)N(CC3CC3)C=C2C1=O (centres undefined),i,i,i,i,i,i,nt,nt,nt
Cc1cccc(C(=O)Nc2cccc(OC(=O)c3cccc(C)c3)c2)c1,i,i,i,i,i,i,nt,nt,nt
Cc1ccc(C(=O)n2nnc3ccccc32)cc1,i,i,i,i,nt,i,nt,nt,nt
O=C(NCC1OCCc2ccccc21)c1ccc(NC(=O)c2ccc(Cl)cc2)cc1 (centres undefined),134,i,i,i,nt,i,i,i,i
Cn1nc(-c2ccc(C(=O)N3CCN(Cc4ccccc4)CC3)cc2)c2ccccc2c1=O,52.0[inhibitor],i,i,57.0[inhibitor],i,i,i,i,i
CCCCN(CCCC)S(=O)(=O)c1ccc(NC(=O)Cc2cccs2)cc1,i,i,i,143.0,i,i,i,i,i
CN(C)c1ccc(C(=O)n2nnc3ccccc32)cc1,1.0[inhibitor],i,i,-7.0[inhibitor],i,i,i,i,i
CC(=O)Nc1ccc(N2C(=O)c3ccc(S(=O)(=O)c4ccc(C(=O)O)cc4)cc3C2=O)cc1,i,i,i,i,i,i,nt,nt,nt
O=[N+]([O-])c1cccc(CN2CCN(c3cccc4[nH]ccc34)CC2)c1,i,i,i,i,i,i,nt,nt,nt
O=C(Nc1nnc(-c2ccco2)o1)c1cccc(N2C(=O)CCC2=O)c1,129,i,i,i,i,i,i,i,i
CCn1cc(Cl)c(C(=O)Nc2nc3ccccc3n2CCN2CCCCC2)n1,i,i,i,i,i,i,nt,nt,nt
c1ccc(-n2ncc3c(NCCN4CCCCC4)ncnc32)cc1,i,25.0,i,i,i,i,i,i,i
O=C(C[n+]1cc(-c2ccc(Cl)cc2)n2c1CCC2)Nc1nc(-c2ccccc2)cs1,i,i,i,146,i,i,i,i,i
CCN(CC)CCNC(C(=O)Nc1cc(C(F)(F)F)ccc1Cl)c1ccccc1 (centres undefined),143,i,i,i,i,i,i,i,i
Cc1ccc(C(=O)N/C(=C\c2ccc(-c3ccc(Br)cc3)o2)C(=O)NCCCN(C)C)cc1,i,i,i,187,i,72,i,i,i
Cc1cc([N+](=O)[O-])nn1CC(=O)NN=Cc1ccccc1O,nt,nt,nt,nt,i,nt,nt,nt,nt
Cc1[nH]c2c(ccc3cccnc32)c1C,i,i,i,i,i,i,nt,nt,nt
SMILES,MEKK3 PB1 HTS,MEKK2 mut-MEK5,Apaf-1 inh,MEKK2wt PB1 HTS,UCH37 DUB inh,UBC13 polyUb,MEKK2wt confirm,MEKK2mut-MEK5,MEKK3-MEK5 inh
CC(Sc1nnc(Cc2ccc3c(c2)OCO3)o1)C(N)=O (centres undefined),133,i,i,i,i,i,i,i,i
CCC(C)NC(=O)C1CCN(c2nc(OC)nc(OC)n2)CC1 (centres undefined),0.0[inhibitor],i,i,-1.0[inhibitor],i,i,230,76,i
O=c1ccc2cc([N+](=O)[O-])c(CCO)cc2o1,i,i,i,i,i,i,nt,nt,nt
CC(C)Oc1ccccc1NC(=O)CSc1nc2ccccc2c(=O)n1C,i,i,i,i,i,i,nt,nt,nt
CCN1CCN(c2cc(C)c3cc(NC(=S)N4CCN(c5ccccc5)CC4)ccc3n2)CC1,i,i,i,i,i,i,nt,nt,nt
O=C(N/N=C/c1ccoc1)c1cc(Br)ccc1O,i,i,i,i,nt,i,nt,nt,nt
COc1ccc(CNC(=O)CN(Cc2ccc(F)cc2)C(=O)c2csnn2)cc1,148,i,i,i,i,i,i,i,i
COc1cc(NC(=O)c2cc(S(=O)(=O)N3CCCCC3)ccc2N2CCOCC2)cc(OC)c1,nt,nt,i,nt,i,i,nt,nt,nt
C=CCn1c(SCC(=O)Nc2nnc(C)s2)nnc1-c1cccnc1,i,i,i,i,i,i,nt,nt,nt
CCc1nnc(NC(=O)CSc2ccc(-c3ccccc3OC)nn2)s1,67[inhibitor],i,i,i,i,i,i,i,i
c1ccc2c(NCCc3c[nH]c4ccccc34)c3ccccc3nc2c1,i,48,i,220,nt,i,i,i,i
COc1ccc(/C=C(/NC(=O)c2ccccc2)C(=O)N/N=C/c2ccncc2)cc1,2.0[inhibitor],i,i,2.0[inhibitor],nt,i,i,i,i
COc1ccc(F)c(CN2CCCC(CO)(Cc3cccc(Cl)c3)C2)c1 (centres undefined),i,i,i,i,i,i,nt,nt,nt
O=C(OCCNc1nc(-c2ccccc2)nc2ccccc12)c1cccnc1,i,i,i,i,i,i,nt,nt,nt
COc1cc2ccccc2cc1C(=O)N1CCN(C(C)=O)CC1,i,i,i,i,i,i,nt,nt,nt
COc1ccc(/C=C/C(=O)Oc2ccc(/C=N/NC(=O)c3ccccc3)cc2)cc1OC,138,i,i,i,nt,i,i,i,i
COC(=O)c1cc2sc(Cl)cc2n1CC(=O)Nc1cccc(SC)c1,i,i,i,i,i,i,nt,nt,nt
COc1ccccc1OCCCOc1c(Cl)cc(C)cc1Cl,134.0,i,i,i,nt,i,i,i,i
Cc1ccc(Cl)cc1NC(=O)CCC(=O)NCc1ccco1,i,i,i,i,i,i,nt,nt,nt
O=C(Cn1ccnc1[N+](=O)[O-])NCc1ccccc1,nt,nt,i,nt,i,i,nt,nt,nt
CCN1CCN(S(=O)(=O)c2ccc3ccccc3c2)CC1,50[inhibitor],i,i,i,i,i,i,i,i
CCOC(=O)c1cnc2ccccc2c1NCCO,i,i,i,i,i,i,nt,nt,nt
C#CCOCCOCCOCCNc1nc(N2CCN(C(=O)[C@H](CCC(=O)O)n3cc([C@@H](N)CCCCN)nn3)CC2)nc(N2CCN(C(=O)[C@H](CCC(=O)O)n3cc([C@@H](N)CCCCN)nn3)CC2)n1,nt,nt,i,nt,i,i,nt,nt,nt
Cn1c(N)c(C#N)c2c(c1=S)CSC(C)(C)C2,i,i,i,i,i,i,nt,nt,nt
